Results on six compounds are retold here after ChEMBL document CHEMBL1909624, “BRN-103, a novel nicotinamide derivative, inhibits VEGF-induced angiogenesis and proliferation in human umbilical vein endothelial cells” (2011).

Active and inactive are the calls of the source. No cut-off for these calls is given here.

In experiment [1] the test system is HUVEC. Put plainly: Antiangiogenic activity in HUVEC assessed as decrease in VEGF-induced cell migration at 50 uM after 24 hrs by transwell migration assay. It counts as functional, cell-based. The conditions noted are these: Homo sapiens.
The test system of experiment [2] is HUVEC. Put plainly: Cytotoxicity against human HUVEC. It counts as functional.
Experiment [3] has as its system HUVEC. The experiment is described as follows: Inhibition of AKT phosphorylation at Ser-473 in VEGF-stimulated HUVEC preincubated for 1 hr before VEGF induction measured after 30 mins by Western blot analysis. The conditions noted are these: Homo sapiens. Type of experiment: cell-based. Put shortly: (§1)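 0.1% serum-starved HUVECs were pretreated with compound for 1 h, then given 10 ng/ml VEGF for 5 min (p-ERK), 30 min (p-AKT) or 1 h (p-eNOS). Lysates were Western-blotted with phospho-specific and total AKT, ERK and eNOS antibodies. Bands were quantified as the mean of three experiments with SD; ANOVA with Dunnett's test.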
On the technique in general: A western blot detects proteins with antibodies after separation by electrophoresis.

Another experiment deals with Aorta. Put plainly: Inhibition of VEGF-induced angiogenesis in C57BL/6 mouse aortic rings assessed as decrease in microvessel sprouting after 7 days. Type of experiment: functional, tissue-based.
For experiment [4], the system named is HUVEC. Put plainly: Antiangiogenic activity in HUVEC assessed as decrease in VEGF-induced cell migration after 24 hrs by transwell migration assay. Type of experiment: functional, cell-based. The conditions noted are these: Homo sapiens. Put shortly:
(§2)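 HUVECs were seeded in a Boyden chamber on a porous membrane, with test compound in 0.1% EBM in the upper chamber and 10 ng/ml VEGF in the lower. After 24 h, cells that had crossed the pores were counted. Mean of three independent experiments with SD; ANOVA with Dunnett's post-hoc test.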

Experiment [5] has as its target Vascular endothelial growth factor receptor 2 (Homo sapiens) (UniProt P35968). Put plainly: Inhibition of VEGFR2 phosphorylation at tyr-1175 in VEGF-stimulated HUVEC preincubated for 1 hr before VEGF induction measured after 5 mins by Western blot analysis. Put shortly:
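HUVECs were pretreated with compound for 1 h, stimulated with 10 ng/ml VEGF for 5 min, and lysed. Western blot used an anti-phospho-VEGFR2 antibody, with total VEGFR and β-actin as internal controls. Blot representative of three separate experiments.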

For experiment [6], the system named is HUVEC. Put plainly: Antiangiogenic activity in HUVEC assessed as decrease in VEGF-induced cell migration at 10 uM after 24 hrs by transwell migration assay. Type of experiment: functional, cell-based. The conditions noted are these: Homo sapiens.
For experiment [7], the system named is HUVEC. Put plainly: Antiangiogenic activity in VEGF-stimulated HUVEC assessed as inhibition of capillary tube formation preincubated for 1 hr measured after 6 hrs by photographic analysis. The conditions noted are these: Homo sapiens. It counts as functional, cell-based. The procedure, abridged:
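HUVECs were pretreated with compound for 1 h, then seeded at 4–7 × 10⁴ cells on growth factor-reduced Matrigel in EBM with or without 10 ng/ml VEGF. After 6 h, tubes were photographed at ×100 and counted manually in low-power fields. Mean of three experiments with SD.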

Experiment [8] concerns HUVEC. Put plainly: Antiangiogenic activity in HUVEC assessed as decrease in VEGF-induced cell migration after 24 hrs by wound healing assay. As to conditions: Homo sapiens.
The target in experiment [9] is T1, Nitric oxide synthase 3 (Homo sapiens) (UniProt P29474).
T1 sequence (whole entry): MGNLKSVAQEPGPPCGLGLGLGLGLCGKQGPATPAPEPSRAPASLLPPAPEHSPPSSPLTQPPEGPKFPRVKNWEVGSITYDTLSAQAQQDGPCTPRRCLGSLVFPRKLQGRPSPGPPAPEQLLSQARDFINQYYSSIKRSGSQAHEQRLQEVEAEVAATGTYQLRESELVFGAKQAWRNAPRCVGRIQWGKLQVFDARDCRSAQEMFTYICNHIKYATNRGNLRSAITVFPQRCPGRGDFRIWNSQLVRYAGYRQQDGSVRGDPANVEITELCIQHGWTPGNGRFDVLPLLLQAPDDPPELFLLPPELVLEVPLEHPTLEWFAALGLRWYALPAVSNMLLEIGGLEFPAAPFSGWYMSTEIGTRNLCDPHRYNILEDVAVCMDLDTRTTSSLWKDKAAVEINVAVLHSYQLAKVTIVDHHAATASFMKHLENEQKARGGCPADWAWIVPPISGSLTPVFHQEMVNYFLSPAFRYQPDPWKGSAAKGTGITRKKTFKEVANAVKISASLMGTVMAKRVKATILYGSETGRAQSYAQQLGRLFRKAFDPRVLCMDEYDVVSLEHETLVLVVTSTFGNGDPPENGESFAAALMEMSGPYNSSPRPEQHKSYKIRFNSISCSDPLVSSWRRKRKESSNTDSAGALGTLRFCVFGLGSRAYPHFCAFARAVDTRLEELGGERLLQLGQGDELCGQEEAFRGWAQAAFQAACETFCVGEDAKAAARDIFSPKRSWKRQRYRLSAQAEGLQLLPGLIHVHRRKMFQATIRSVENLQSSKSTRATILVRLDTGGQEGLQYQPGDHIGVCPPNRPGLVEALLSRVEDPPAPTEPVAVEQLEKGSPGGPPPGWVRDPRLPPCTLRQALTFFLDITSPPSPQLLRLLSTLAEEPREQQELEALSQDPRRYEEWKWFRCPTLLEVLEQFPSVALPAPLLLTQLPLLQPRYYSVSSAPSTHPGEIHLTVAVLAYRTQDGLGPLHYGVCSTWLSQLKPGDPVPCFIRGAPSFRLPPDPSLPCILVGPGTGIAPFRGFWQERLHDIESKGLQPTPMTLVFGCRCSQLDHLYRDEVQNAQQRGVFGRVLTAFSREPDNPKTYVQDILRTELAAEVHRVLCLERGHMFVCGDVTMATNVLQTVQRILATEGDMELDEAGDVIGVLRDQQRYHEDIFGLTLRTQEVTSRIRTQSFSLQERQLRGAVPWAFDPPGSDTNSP
The experiment is described as follows: Inhibition of eNOS phosphorylation at […] in VEGF-stimulated HUVEC preincubated for 1 hr before VEGF induction measured after 1 hr by Western blot analysis. The procedure, abridged:
as §1

For experiment [10], the system named is HUVEC. Put plainly: Antiangiogenic activity in HUVEC assessed as inhibition of VEGF-induced cell proliferation by BrdU incorporation assay. It counts as functional, cell-based. As to conditions: Homo sapiens. The procedure, abridged: (§3)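 DNA synthesis was measured by BrdU incorporation in 0.1% serum-starved HUVECs stimulated with VEGF, with or without compound. Incorporated BrdU was detected with an anti-BrdU monoclonal antibody using a commercial ELISA kit. Mean of three experiments with SD; ANOVA with Dunnett's post-hoc test.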
(Incorporation of labelled thymidine or its analogues reports DNA synthesis.)

For experiment [11], the system named is HUVEC. Put plainly: Inhibition of ERK phosphorylation at Thr202/Tyr204 in VEGF-stimulated HUVEC preincubated for 1 hr before VEGF induction measured after 5 mins by Western blot analysis. The conditions noted are these: Homo sapiens. It counts as cell-based. The procedure, abridged:
as §1

The subject of experiment [12] is HUVEC. The experiment is described as follows: Inhibition of ERK phosphorylation at Thr202/Tyr204 in VEGF-stimulated HUVEC at 1 uM preincubated for 1 hr before VEGF induction measured after 5 mins by Western blot analysis. It counts as cell-based. As to conditions: Homo sapiens. Put shortly: as §1
The test system of experiment [13] is HUVEC. Put plainly: Antiangiogenic activity in HUVEC assessed as inhibition of VEGF-induced cell proliferation at 1 uM by BrdU incorporation assay. Type of experiment: functional, cell-based. As to conditions: Homo sapiens. The procedure, abridged: as §3
Experiment [14] has as its system HUVEC. Put plainly: Inhibition of AKT phosphorylation at Ser-473 in VEGF-stimulated HUVEC at 1 uM preincubated for 1 hr before VEGF induction measured after 30 mins by Western blot analysis. Type of experiment: cell-based. The conditions noted are these: Homo sapiens. Put shortly:
as §1

Experiment [15] concerns the target T1, Nitric oxide synthase 3 (Homo sapiens). Put plainly: Inhibition of eNOS phosphorylation at […] in VEGF-stimulated HUVEC at 1 uM preincubated for 1 hr before VEGF induction measured after 1 hr by Western blot analysis. The procedure, abridged: as §1
The test system of experiment [16] is HUVEC. The experiment is described as follows: Antiangiogenic activity in HUVEC assessed as decrease in VEGF-induced cell migration at 1 uM after 24 hrs by transwell migration assay. Type of experiment: functional, cell-based. As to conditions: Homo sapiens. Put shortly: as §2
Experiment [17] deals with HUVEC. The experiment is described as follows: Antiangiogenic activity in HUVEC assessed as decrease in VEGF-induced cell migration at 25 uM after 24 hrs by transwell migration assay. It counts as functional, cell-based. The conditions noted are these: Homo sapiens.

Sequence of Vascular endothelial growth factor receptor 2 (Homo sapiens) (P35968 whole entry): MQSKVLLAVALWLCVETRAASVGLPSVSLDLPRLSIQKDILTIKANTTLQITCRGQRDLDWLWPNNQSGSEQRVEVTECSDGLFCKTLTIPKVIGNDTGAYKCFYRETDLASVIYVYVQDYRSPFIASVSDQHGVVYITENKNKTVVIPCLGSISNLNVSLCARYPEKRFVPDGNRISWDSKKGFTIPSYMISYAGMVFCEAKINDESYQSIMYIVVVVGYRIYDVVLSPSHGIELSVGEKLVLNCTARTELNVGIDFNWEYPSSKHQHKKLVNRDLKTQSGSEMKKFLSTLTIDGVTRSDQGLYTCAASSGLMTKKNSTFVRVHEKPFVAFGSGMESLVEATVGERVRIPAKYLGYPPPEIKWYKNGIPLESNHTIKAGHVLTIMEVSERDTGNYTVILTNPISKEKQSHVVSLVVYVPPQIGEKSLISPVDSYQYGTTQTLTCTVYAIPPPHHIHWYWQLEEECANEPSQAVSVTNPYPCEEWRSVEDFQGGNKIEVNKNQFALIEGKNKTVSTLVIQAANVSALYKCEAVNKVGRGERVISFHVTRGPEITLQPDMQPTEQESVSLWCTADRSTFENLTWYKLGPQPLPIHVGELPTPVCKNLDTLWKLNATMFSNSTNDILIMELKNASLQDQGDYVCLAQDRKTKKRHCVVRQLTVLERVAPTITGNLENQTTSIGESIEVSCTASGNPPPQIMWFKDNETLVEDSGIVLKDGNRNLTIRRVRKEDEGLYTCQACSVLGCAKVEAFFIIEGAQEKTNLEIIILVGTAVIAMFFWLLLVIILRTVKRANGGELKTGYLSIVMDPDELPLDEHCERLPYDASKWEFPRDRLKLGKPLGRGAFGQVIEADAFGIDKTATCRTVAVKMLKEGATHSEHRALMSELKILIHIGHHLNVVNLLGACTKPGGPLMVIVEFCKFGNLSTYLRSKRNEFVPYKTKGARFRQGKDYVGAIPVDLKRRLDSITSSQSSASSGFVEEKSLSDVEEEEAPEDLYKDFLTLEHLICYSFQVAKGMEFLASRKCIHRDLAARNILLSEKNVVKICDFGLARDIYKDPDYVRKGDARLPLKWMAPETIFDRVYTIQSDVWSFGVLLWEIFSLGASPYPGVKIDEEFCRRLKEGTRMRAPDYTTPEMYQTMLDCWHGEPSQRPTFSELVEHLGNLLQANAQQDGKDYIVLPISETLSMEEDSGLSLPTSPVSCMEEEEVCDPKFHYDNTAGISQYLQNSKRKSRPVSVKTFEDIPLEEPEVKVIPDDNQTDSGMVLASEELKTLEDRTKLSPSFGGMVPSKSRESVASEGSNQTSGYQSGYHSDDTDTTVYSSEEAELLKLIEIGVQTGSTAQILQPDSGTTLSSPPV

By IC90 is commonly meant the concentration at which the effect reaches the 90% level. A high value points to a need for much substance. Regarding `COc1ccc(C(=O)N2CCN(c3ncccc3C(=O)Nc3cccc(Cl)c3)CC2)cc1`, the result in the experiment on HUVEC [1] was Active. Further, in the experiment with HUVEC [2], the concentration for an effect of 90% (IC90) was more than 50 µM.
`O=C(Nc1cccc(Cl)c1)c1cccnc1NC1CCN(Cc2ccccc2)CC1`: the inhibition entry (in the experiment with HUVEC [3]; in the experiment with Aorta; in [5]; in the experiment on HUVEC [7]; in experiment [9]; with HUVEC [10]) was “Dose-dependent effect” throughout. In addition, the inhibition entry in the experiment on HUVEC [11] was “Dose-dependent effect”. The Activity entry in the experiment with HUVEC [4] and in the experiment on HUVEC [8] was “Dose-dependent effect” throughout. Moreover, it took 9.42 µM to reach the 90% level in the experiment with HUVEC [2] (IC90). Besides, the outcome with HUVEC [6] was Active.
Consider `CCN(CC)CCNC(=O)c1c(C)[nH]c(/C=C2\C(=O)Nc3ccc(F)cc32)c1C` [SUNITINIB], for which the inhibition result (with HUVEC [12]; in the experiment on HUVEC [13]; in [15]) was “Active” throughout. Also, in the experiment with HUVEC [2], the 90% effect concentration (IC90) amounted to 1 µM. Further, the inhibition entry in the experiment with HUVEC [14] was “inactive”. Besides, the result in the experiment on HUVEC [16] was Active.
Turning to `O=C(Nc1cccc(Cl)c1)c1cccnc1NC[C@@H]1CN(Cc2ccc(F)cc2)C(=O)CO1`, the outcome in the experiment on HUVEC [1] was Active. For the same compound, the concentration for an effect of 90% (IC90) in the experiment on HUVEC [2] was more than 50 µM.
Regarding `O=C(Nc1cccc(Cl)c1)c1cccnc1NC1CCN(CO)CC1`, the outcome in the experiment with HUVEC [17] was Active. The compound further showed a concentration for an effect of 90% (IC90) with HUVEC [2] of 29.2 µM.
In the case of `O=C(Nc1cccc(Cl)c1)c1cccnc1N1CCN(C(=O)c2cccc(F)c2)CC1`, the result in the experiment on HUVEC [1] was Active. Also, the IC90 in the experiment with HUVEC [2] is more than 50 µM.
